Calls of active or inactive are those of the source.
Columns and labels:
Assay type in all cases: functional, organism-based
Pseudomonas aeruginosa = assay: Antibacterial activity against Pseudomonas aeruginosa at 1 mM by almar blue dye reduction assay
In short: (§1)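 Single-point primary screen at 1 mM using Alamar Blue dye reduction as the growth read-out.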

Cryptococcus neoformans = assay: Antifungal activity against Cryptococcus neoformans at 1 mM by almar blue dye reduction assay; in short: as §1
Escherichia coli = assay: Antibacterial activity against Escherichia coli at 1 mM by almar blue dye reduction assay; in short: as §1
Bacillus subtilis = assay: Antibacterial activity against Bacillus subtilis at 1 mM by almar blue dye reduction assay; in short: as §1
Staphylococcus aureus = assay: Antibacterial activity against Staphylococcus aureus at 1 mM by almar blue dye reduction assay; in short: as §1
Bacillus cereus = assay: Antibacterial activity against Bacillus cereus at 1 mM by almar blue dye reduction assay; in short: as §1
Candida albicans = assay: Antifungal activity against Candida albicans at 1 mM by almar blue dye reduction assay; in short: as §1
Bacillus anthracis = assay: Antibacterial activity against Bacillus anthracis at 1mM by almar blue dye reduction assay
Saccharomyces cerevisiae = assay: Antifungal activity against Saccharomyces cerevisiae at 1 mM by almar blue dye reduction assay; in short: as §1

Measured: Activity

CC(C)NC(=O)[C@H](C)[C@H]1CC[C@@H](C[C@@H](C)n2cc(C#Cc3ccc(-c4ccccc4)cc3)nn2)O1
inactive: all assays above

CCN(CC)C(=O)[C@H](C)[C@H]1CC[C@@H](C[C@@H](C)n2cc(C#CCOc3ccc(OC)cc3)nn2)O1
inactive: all assays above

CCCNC(=O)NCC#Cc1cn([C@H](C)CC2CCC([C@@H](C)C(=O)N(CC)CC)O2)nn1 (single isomer, unassigned)
inactive: all assays above

CC(C)NC(=O)[C@H](C)[C@H]1CC[C@@H](C[C@@H](C)n2cc(C#CC3=CCCCC3)nn2)O1
inactive: all assays above

CCOC(=O)C#Cc1cn([C@H](C)CC2CCC([C@@H](C)C(=O)N(CC)CC)O2)nn1 (single isomer, unassigned)
inactive: all assays above

CCC(=O)OCC#Cc1cn([C@H](C)CC2CCC([C@@H](C)C(=O)N3CCCC3)O2)nn1 (single isomer, unassigned)
inactive: all assays above

CCCNC(=O)NCC#Cc1cn([C@H](C)CC2CCC([C@@H](C)C(=O)N3CCCC3)O2)nn1 (single isomer, unassigned)
inactive: all assays above

Cc1cccc(NC(=O)OCC#Cc2cn([C@H](C)CC3CCC([C@@H](C)C(=O)N(C)Cc4ccccc4)O3)nn2)c1 (single isomer, unassigned)
inactive: all assays above

CC(C)NC(=O)[C@H](C)[C@H]1CC[C@@H](C[C@@H](C)n2cc(C#CCOc3ccc(Br)cc3)nn2)O1
inactive: all assays above

C[C@H](CC1CCC([C@@H](C)C(=O)N(C)Cc2ccccc2)O1)n1cc(C#CCOC(=O)OCc2ccccc2)nn1 (single isomer, unassigned)
inactive: all assays above

CC(C)NC(=O)[C@H](C)[C@H]1CC[C@@H](C[C@@H](C)n2cc(C#CCC3CCCC3)nn2)O1
inactive: all assays above

CCN(CC)C(=O)[C@H](C)[C@H]1CC[C@@H](C[C@@H](C)n2cc(C#Cc3ccccn3)nn2)O1
inactive: all assays above

C[C@H](CC1CCC([C@@H](C)C(=O)N2CCN(CC3CCCO3)CC2)O1)n1cc(C#CCCCC#N)nn1 (single isomer, unassigned)
inactive: all assays above

C[C@H](C[C@@H]1CC[C@H]([C@@H](C)C(=O)N2CCCC2)O1)n1cc(C#Cc2cccc3ccccc23)nn1
inactive: all assays above

C[C@H](C[C@@H]1CC[C@H]([C@@H](C)C(=O)N2CCN(CC3CCCO3)CC2)O1)n1cc(C#CCC2CCCC2)nn1 (stereo partly drawn)
inactive: all assays above

CC(C)CC#Cc1cn([C@H](C)C[C@@H]2CC[C@H]([C@@H](C)C(=O)N3CCCC3)O2)nn1
inactive: all assays above

CCN(CC)C(=O)[C@H](C)[C@H]1CC[C@@H](C[C@@H](C)n2cc(C#Cc3cccc4ccccc34)nn2)O1
inactive: all assays above

From ChEMBL document CHEMBL1155099, “Natural products in parallel synthesis: triazole libraries of nonactic acid” (2008)
